Experimental data published in ChEMBL document CHEMBL4130383, “Hydroxy-substituted trans-cinnamoyl derivatives as multifunctional tools in the context of Alzheimer's disease” (Eur J Med Chem, 2017).
Calls of active or inactive are those of the source. The calls are words filed in the database; no cut-off is given here.

How the values were obtained:
[1] = Antioxidant activity assessed as inhibition rate constant for auto-oxidation of cumene initiated by AIMN in PhCl at 30 degC; type: functional
Procedure, shortened: (§1)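 Oxygen-uptake measurement in a two-channel differential pressure apparatus. Air-saturated cumene (3.6 M) in chlorobenzene (1:1 v/v) with AIBN 0.05 M as thermal initiator, equilibrated against a reference solution holding excess 2,2,5,7,8-pentamethyl-6-chromanol. Antioxidant injected once O2 consumption was constant. k_inh fitted from the uninhibited and inhibited O2-consumption slopes.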

[2] = biological target: T1, Amyloid-beta precursor protein (Homo sapiens, UniProt P05067); test: Inhibition of self-induced amyloid beta (1 to 42) (unknown origin) aggregation at 50 uM by thioflavin T-based fluorometric assay relative to control
Procedure, shortened: (§2)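 HFIP-pretreated Aβ42 stock at 500 μM in CH3CN/0.3 mM Na2CO3/250 mM NaOH, diluted to 50 μM in 10 mM phosphate buffer pH 8.0 with 10 mM NaCl. Incubated at 30 °C with or without inhibitor at 50 μM (1:1 ratio); inhibitor blanks included. ThT fluorescence gave % inhibition. IC50 from concentrations giving 20–80% inhibition.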

[3] = biological target: T2, Glycogen synthase kinase-3 beta (Homo sapiens, UniProt P49841); test: Inhibition of GSK3beta (unknown origin) at 50 uM using GSM substrate after 30 mins by Kinase-Glo reagent based luminescence assay relative to control
Procedure, shortened: (§3)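 Buffer: 50 mM HEPES, 1 mM EDTA, 1 mM EGTA, 15 mM Mg acetate, pH 7.5. Enzyme 20 ng per well, GSM substrate 25 μM, ATP 1 μM, DMSO ≤1%. Incubated 30 min at 30 °C, then stopped with Kinase-Glo; luminescence read after 10 min. Activity normalised between no-inhibitor and […] total-inhibition controls. Single-point screen at 50 μM; IC50 by linear regression. Mean of two experiments, each in duplicate.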
Target sequence in this assay (P49841 whole entry, looked up): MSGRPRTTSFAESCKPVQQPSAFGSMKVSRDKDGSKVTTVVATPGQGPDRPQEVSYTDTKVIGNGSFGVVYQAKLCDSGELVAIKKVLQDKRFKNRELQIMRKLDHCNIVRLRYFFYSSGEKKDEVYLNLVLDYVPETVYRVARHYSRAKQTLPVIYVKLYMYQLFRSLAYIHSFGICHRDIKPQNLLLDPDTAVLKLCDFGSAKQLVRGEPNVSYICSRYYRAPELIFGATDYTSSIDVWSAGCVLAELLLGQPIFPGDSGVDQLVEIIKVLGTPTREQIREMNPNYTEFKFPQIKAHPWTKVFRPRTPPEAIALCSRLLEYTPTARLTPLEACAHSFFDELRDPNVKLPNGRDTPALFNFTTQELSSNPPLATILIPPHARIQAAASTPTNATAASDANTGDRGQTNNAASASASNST

[4] = biological target: T3, Protein-glutamine gamma-glutamyltransferase (Homo sapiens, UniProt P21980); test: Inhibition recombinant human TG2 using N-CbzGlu(gamma-p-nitrophenylester)Gly as substrate after 10 mins
T3 sequence (P21980 whole entry): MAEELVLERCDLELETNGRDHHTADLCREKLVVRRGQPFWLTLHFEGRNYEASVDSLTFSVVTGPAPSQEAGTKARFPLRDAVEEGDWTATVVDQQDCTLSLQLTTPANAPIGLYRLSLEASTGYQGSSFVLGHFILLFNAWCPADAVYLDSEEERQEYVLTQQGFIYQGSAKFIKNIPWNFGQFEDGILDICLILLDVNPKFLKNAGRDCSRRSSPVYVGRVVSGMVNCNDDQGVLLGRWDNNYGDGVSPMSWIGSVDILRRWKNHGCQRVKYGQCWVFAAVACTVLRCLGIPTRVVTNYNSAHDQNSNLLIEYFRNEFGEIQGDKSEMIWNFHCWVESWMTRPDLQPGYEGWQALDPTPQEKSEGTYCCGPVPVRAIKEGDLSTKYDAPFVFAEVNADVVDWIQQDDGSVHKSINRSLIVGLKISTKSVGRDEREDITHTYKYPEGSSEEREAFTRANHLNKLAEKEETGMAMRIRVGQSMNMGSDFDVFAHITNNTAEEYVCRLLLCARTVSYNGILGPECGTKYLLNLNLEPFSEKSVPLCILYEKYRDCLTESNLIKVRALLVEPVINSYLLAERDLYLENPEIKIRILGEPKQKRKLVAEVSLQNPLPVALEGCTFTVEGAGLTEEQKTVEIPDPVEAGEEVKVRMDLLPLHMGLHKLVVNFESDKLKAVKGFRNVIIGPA

[5] = biological target: T1, Amyloid-beta precursor protein; test: Inhibition of self-induced amyloid beta (1 to 42) (unknown origin) aggregation by thioflavin T-based fluorometric assay; procedure, shortened: as §2
[6] = Antioxidant activity assessed as inhibition of auto-oxidation of cumene initiated by AIMN in PhCl at 30 degC relative to ethyl ferulate; type: functional; conditions: for inhibition: dose or concentration not given here; procedure, shortened: as §1
[7] = Passive permeability of the compound at 100 uM after 6 hrs by PAMPA
[8] = Metal chelating activity assessed as compound-Cu2+ complex formation at 7.5 uM by UV-Visible differential spectroscopic method
Procedure, shortened: (§4)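 Stock solutions: 1 mM ligand and 1 mM CuCl2 in methanol, N2-purged. Fixed ligand (5–15 μM) titrated with CuCl2 up to 3 equivalents, deoxygenated, scanned 200–600 nm at room temperature in a 10 mm quartz cuvette against methanol. Ligand-only and metal-only spectra subtracted to give differential spectra, followed at 460 and 374 nm.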

[9] = Metal chelating activity assessed as compound-Cu2+ complex formation at 7.5 uM in presence of 0.5 to 2 equiv of Cu2+ by UV-Visible differential spectroscopic method; procedure, shortened: as §4
Cortical neurone [10] = test: Cytotoxicity against Sprague-Dawley rat primary cortical neurons assessed as reduction in cell viability up to 50 uM after 24 hrs by MTT assay; type: cell-based
Procedure, shortened: (§5)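 Immature E17 primary cortical neurons plated at 10^6 cells/ml. At DIV1, rinsed and given increasing compound concentrations, with or without 5 mM glutamate added at the same time. Viability by MTT after 24 h, across three neuronal preparations. Two-way ANOVA with Bonferroni post hoc test.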

[11] = Antioxidant activity in pH 7.4 phosphate buffer assessed as inhibition rate constant for auto-oxidation of THF initiated by AAPH at 30 degC
[12] = Pro-oxidant activity in water assessed as auto-oxidation initiated by Cu+/Cu2+ couple in presence of H2O2; type: toxicity; conditions: buffer
Cortical neurone [13] = test: Neuroprotective activity against glutamate-induced oxidative stress in Sprague-Dawley rat primary cortical neurons assessed as reduction in cell death at 12.5 to 50 uM after 24 hrs by MTT assay; type: functional, cell-based; conditions: prague-Dawley; procedure, shortened: as §5
[14] = biological target: Luciferin 4-monooxygenase (Photinus pyralis) (UniProt P08659); test: Inhibition of firefly luciferase activity up to 3 mM after 30 mins by luminescence assay
Procedure, shortened: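 Luciferase interference check: the Kinase-Glo luminescence read-out was run without GSK-3β, with compound up to 3 mM.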

[15] = biological target: T2, Glycogen synthase kinase-3 beta; test: Inhibition of GSK3beta (unknown origin) using GSM substrate after 30 mins by Kinase-Glo reagent based luminescence assay; procedure, shortened: as §3
Target sequence in this assay (P49841 whole entry): as the sequence (P49841 whole entry, looked up) above

[16] = biological target: T1, Amyloid-beta precursor protein; test: Inhibition of self-induced amyloid beta (1 to 42) (unknown origin) aggregation by thioflavin T-based fluorometric assay relative to control; conditions: concentration not given here; procedure, shortened: as §2
[17] = Antioxidant activity assessed as inhibition of auto-oxidation of cumene initiated by AIMN in PhCl at 30 degC relative to caffeic acid; type: functional; procedure, shortened: as §1

T1 sequence (P05067 whole entry): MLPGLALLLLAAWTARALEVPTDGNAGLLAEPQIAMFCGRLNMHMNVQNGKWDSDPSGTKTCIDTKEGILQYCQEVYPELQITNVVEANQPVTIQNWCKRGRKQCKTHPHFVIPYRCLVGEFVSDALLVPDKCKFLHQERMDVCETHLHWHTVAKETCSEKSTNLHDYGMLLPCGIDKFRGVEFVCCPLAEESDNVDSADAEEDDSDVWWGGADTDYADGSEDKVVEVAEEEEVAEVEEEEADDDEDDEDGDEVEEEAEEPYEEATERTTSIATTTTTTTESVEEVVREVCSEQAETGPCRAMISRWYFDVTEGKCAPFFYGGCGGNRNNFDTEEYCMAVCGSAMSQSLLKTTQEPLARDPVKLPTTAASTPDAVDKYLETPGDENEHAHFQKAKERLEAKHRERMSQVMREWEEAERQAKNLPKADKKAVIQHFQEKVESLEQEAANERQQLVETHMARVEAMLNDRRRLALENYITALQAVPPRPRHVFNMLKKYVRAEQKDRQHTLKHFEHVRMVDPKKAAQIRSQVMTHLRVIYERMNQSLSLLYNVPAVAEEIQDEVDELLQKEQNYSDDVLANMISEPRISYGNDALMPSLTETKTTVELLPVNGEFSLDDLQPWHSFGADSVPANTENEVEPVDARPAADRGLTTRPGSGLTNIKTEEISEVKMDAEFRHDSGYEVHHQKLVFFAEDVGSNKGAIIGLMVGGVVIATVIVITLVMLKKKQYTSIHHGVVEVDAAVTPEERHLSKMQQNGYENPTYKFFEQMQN
Luciferin 4-monooxygenase (Photinus pyralis), sequence (P08659 whole entry): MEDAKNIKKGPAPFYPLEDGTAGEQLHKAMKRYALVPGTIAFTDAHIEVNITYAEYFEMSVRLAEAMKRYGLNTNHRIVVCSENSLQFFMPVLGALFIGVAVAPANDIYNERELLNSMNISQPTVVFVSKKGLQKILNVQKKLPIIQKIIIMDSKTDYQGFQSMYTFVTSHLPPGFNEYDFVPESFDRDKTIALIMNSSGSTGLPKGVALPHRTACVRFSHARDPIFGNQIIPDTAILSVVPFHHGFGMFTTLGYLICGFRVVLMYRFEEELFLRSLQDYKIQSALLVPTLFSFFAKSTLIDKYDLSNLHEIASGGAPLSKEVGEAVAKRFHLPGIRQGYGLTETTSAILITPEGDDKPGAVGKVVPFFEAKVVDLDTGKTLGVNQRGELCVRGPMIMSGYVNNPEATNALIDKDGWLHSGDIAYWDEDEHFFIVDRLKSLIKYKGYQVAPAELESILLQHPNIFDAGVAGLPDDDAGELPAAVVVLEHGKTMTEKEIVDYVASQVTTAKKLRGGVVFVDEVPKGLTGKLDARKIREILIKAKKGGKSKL

| Structure (SMILES) | K [1] | inhibition [2] | inhibition [3] | IC50 [4] | IC50 [5] | other results |
| --- | --- | --- | --- | --- | --- | --- |
| O=C(/C=C/c1ccc(O)cc1)c1cccnc1 | 5.7 ×10³ /M/s | 21.5% | 25.2% | > 2000 µM |  |  |
| COc1cc(/C=C/C(=O)O)ccc1O [FERULATE] |  |  |  |  | > 100 µM |  |
| C=CCSC(=O)/C=C/c1ccc(O)c(O)c1 |  |  |  |  | 12.5 µM |  |
| O=C(O)/C=C/c1ccc(O)c(O)c1 | 2.9 ×10⁵ /M/s |  |  |  |  |  |
| COc1cc(/C=C/C(=O)c2cccnc2)ccc1O | 7.1 ×10³ /M/s | 17.5% | 37.2% | 688 µM |  | inhibition [6]: 54%; Papp at 6 h, 100 µM [7]: 9.9 ×10⁻⁶ cm/s |
| O=C(/C=C/c1cccc(O)c1)c1cccnc1 | 1.5 ×10³ /M/s | 5.8% | 43.5% | 266 µM |  | Papp at 6 h, 100 µM [7]: 6.5 ×10⁻⁶ cm/s |
| O=C(O)/C=C/c1cccc(O)c1 |  |  |  |  | > 100 µM |  |
| O=c1c(O)c(-c2ccc(O)c(O)c2)oc2cc(O)cc(O)c12 | 5 ×10⁵ /M/s |  |  |  |  |  |
| CCOC(=O)/C=C/c1ccc(O)c(OC)c1 | 4.6 ×10³ /M/s |  | 21.4% |  |  |  |
| O=C(/C=C/c1ccc(O)c(O)c1)c1cccnc1 | 6.8 ×10⁵ /M/s | 91.5% | 100% | 1000 µM | 9 µM | Activity [8]: Active; Activity [9]: Active; fold change (FC) [6]: 150; Activity (Cortical neurone [10]): Non-Toxic; K [11]: 3.2 ×10⁵ /M/s; Activity [12]: Not Active; Activity (Cortical neurone [13]): Active; inhibition [14]: inactive; IC50 [15]: 24.4 µM; inhibition [16]: 20 to 80%; fold change (FC) [17]: > 2; Papp at 6 h, 100 µM [7]: 5.5 ×10⁻⁶ cm/s |
| OCCc1ccc(O)c(O)c1 | 8 ×10⁵ /M/s |  |  |  |  |  |
| CCOc1cc(/C=C/C(=O)c2cccnc2)ccc1O | 6.1 ×10³ /M/s | 18.8% | 39.5% | 484 µM |  | inhibition [6]: 33% |
